Source: ChEMBL document CHEMBL1125866, “Aldophosphamide acetal diacetate and structural analogues: synthesis and cytotoxicity studies” (J Med Chem, 1991)

Tests used:
L1210 = experiment: Concentration required to reduce the viability of L1210 cells by 50% after 1-h incubation at 37 degrees C; type: functional, cell-based; conditions: Mus musculus, L1210, 1 h
Summary of the method: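 Exposed to at least seven drug concentrations (0.1–300 μM) for 1 h at 37 °C, washed, regrown drug-free 72 h. MTT reduction read at 570 nm. IC50 from concentration–viability plot, average of duplicates.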

carboxylate esterase = experiment: Half-life in […] at pH 7.4(37 degrees C) in the presence of pig Liver Carboxylate Esterase; type: ADME, Sus scrofa; conditions: pig liver carboxylate esterase in phosphate buffer
Summary of the method: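 Acetal at 100 μM in 0.05 M phosphate buffer, pH 7.4, at 37 °C with pig liver carboxylate esterase, 2 units per μmol substrate (1 unit hydrolyses 1.0 μmol ethyl butyrate/min at pH 8.0, 25 °C). Samples vortexed, centrifuged, supernatant analysed by C-18 HPLC, UV 220 nm. Half-life by least-squares regression, pseudo-first-order.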

[1] = Half-life in […] Phosphate buffer at pH 7.4(37 degrees C); type: ADME
Summary of the method: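 Acetal at 100 μM in 0.05 M phosphate buffer, pH 7.4, shaken at 37 °C without enzyme. Aliquots taken at intervals (typically 2–50 h) and parent drug measured by reverse-phase C-18 HPLC with UV detection at 220 nm. Half-life from linear least-squares regression of pseudo-first-order decay.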

SMILES: CCNP(=O)(OCCC(OC(C)=O)OC(C)=O)N(CCCl)CCCl (configuration not stated)
- IC50 (L1210): 29 µM
- half-life (carboxylate esterase): 42 s
- half-life [1]: 40 h

SMILES: CC(=O)OC(CCOP(N)(=O)N(CCCl)CCCl)OC(C)=O.O=S(=O)(O)CCS (configuration not stated)
- IC50 (L1210): 0.9 µM

SMILES: O=P1(N(CCCl)CCCl)NCCCO1 (configuration not stated) [CYCLOPHOSPHAMIDE ANHYDROUS]
- IC50 (L1210): > 300 µM

SMILES: C=CC=O [ACROLEIN]
- IC50 (L1210): 48 µM

SMILES: C=CC=O.O=S(=O)(O)CCS
- IC50 (L1210): 168 µM

SMILES: CCN(CC)P(=O)(OCCC(OC(C)=O)OC(C)=O)N(CCCl)CCCl (configuration not stated)
- IC50 (L1210): 78 µM
- half-life (carboxylate esterase): 40 s
- half-life [1]: 37 h

SMILES: CC(=O)OC(CCOP(N)(=O)N(CCCl)CCCl)OC(C)=O (configuration not stated)
- IC50 (L1210): 0.9 µM
- half-life (carboxylate esterase): 36 s
- half-life [1]: 38 h

SMILES: O=S(=O)(O)CCS [MESNA]
- IC50 (L1210): > 200 µM

SMILES: CNP(=O)(OCCC(OC(C)=O)OC(C)=O)N(CCCl)CCCl (configuration not stated)
- IC50 (L1210): 38 µM
- half-life (carboxylate esterase): 42 s
- half-life [1]: 42 h

SMILES: O=P1(N(CCCl)CCCl)NC(OO)CCO1.O=S(=O)(O)CCS (configuration not stated)
- IC50 (L1210): 90 µM

SMILES: CC(=O)OC(CCOP(=O)(N(C)C)N(CCCl)CCCl)OC(C)=O (configuration not stated)
- IC50 (L1210): > 245 µM
- half-life (carboxylate esterase): 36 s
- half-life [1]: 36 h

SMILES: O=P1(N(CCCl)CCCl)NC(OO)CCO1 (configuration not stated) [PERFOSFAMIDE]
- IC50 (L1210): 90 µM
